Results published in ChEMBL document CHEMBL4715681, “Targeting miRNA by tunable small molecule binders: peptidic aminosugar mediated interference in miR-21 biogenesis reverts epithelial to mesenchymal transition” (Medchemcomm, 2018).
≈ marks a conversion by molar mass, not a printed value. Where “and” joins values, the source holds several entries; their conditions need not be identical. Equal values may be shown once. Calls of active or inactive are those of the source. No cut-off for these calls is given here.

Key:
microRNA 21 [1] = test: Displacement of F-neo from premature miRNA21 (unknown origin) at 100 nM by fluorescence assay relative to control; type: nucleic-acid assay
Summary of the method: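 Competition fluorescence: pre-miR21 (12.5 nM, annealed 75→25 °C at 1 °C/min) complexed with 100 nM F-neo in 10 mM phosphate, 25 mM KCl, 0.05 mM EDTA, pH 6.5. Test agent added at 100 nM. Emission read at ex 485/em 525 nm. Percent binding = (I−Ic)×100/(Ineo−Ic), referenced to 100 nM kanamycin; duplicate controls.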

microRNA 21 [2] = test: Inhibition of premature miRNA-21 (unknown origin) transfected in human MCF7 cells assessed as reduction of maturation of pre-miRNA21 at 5 uM incubated for 48 hrs by qPCR analysis; type: cell-based
Summary of the method: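 MCF7 cells treated 48 h at 5 μM, as for the Western blots. Total RNA extracted with TRIzol and DNase-treated; 400-500 ng polyadenylated and reverse-transcribed with oligo(dT) adaptor. SYBR qPCR run in triplicate for mature miR21, normalized to U6 snRNA, fold change by 2^-ΔΔCt.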

microRNA 21 [3] = test: Inhibition of premature miRNA-21 (unknown origin) transfected in human MCF7 cells assessed as increase in PDCD4 expression at 5 uM incubated for 48 hrs by Western blot analysis; type: cell-based
Summary of the method: (§1)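 MCF7 cells seeded at 4x10⁴/well, treated 24 h later at 5 μM for 48 h. Controls: antisense LNA transfected at 50 nM, kanamycin forms, streptomycin, untreated. Lysates (40 µg protein) run on SDS-PAGE and blotted to PVDF. Probed with PDCD4 or PTEN (1:1000) plus GAPDH (1:2000) antibodies overnight at 4 °C, then HRP secondary and ECL; bands quantified as fold change versus controls.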

microRNA 21 [4] = test: Binding affinity to pre-miRNA21 (unknown origin) by […]; type: nucleic-acid assay
Summary of the method: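 Bio-layer interferometry (Octet RED96) with immobilized pre-miR21. Analytes run at 8-128 nM in 10 mM HEPES, 50 mM NaCl, 0.05% Tween20. Association 5 min, dissociation 10 min; regeneration in 50 mM NaOH, 1 M NaCl. KD derived from the binding curves.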

Escherichia coli [5] = test: Antibacterial activity against Escherichia coli ATCC 25922 assessed as reduction in bacterial growth at 64 uM incubated for 15 to 20 hrs by broth microdilution method relative to control; type: functional; details: time 15-20 hrs, read-out: GI
Staphylococcus aureus [6] = test: Antibacterial activity against Staphylococcus aureus ATCC 25923 assessed as reduction in bacterial growth at 64 uM incubated for 15 to 20 hrs by broth microdilution method relative to control; type: functional; details: time 15-20 hrs, read-out: GI
Pseudomonas aeruginosa [7] = test: Antibacterial activity against Pseudomonas aeruginosa ATCC 27853 assessed as reduction in bacterial growth at 64 uM incubated for 15 to 20 hrs by broth microdilution method relative to control; type: functional; details: time 15-20 hrs, read-out: GI
Staphylococcus aureus [8] = test: Antibacterial activity against methicillin-resistant Staphylococcus aureus ATCC 1960649 assessed as reduction in bacterial growth at 64 uM incubated for 15 to 20 hrs by broth microdilution method relative to control; type: functional; details: time 15-20 hrs; for inhibition of growth at 64 µM: read-out: GI
Escherichia coli [9] = test: Antibacterial activity against Escherichia coli ATCC 25922 assessed as reduction in bacterial growth at 12.5 uM incubated for 15 to 20 hrs by broth microdilution method relative to control; details: time 15-20 hrs
Staphylococcus aureus [10] = test: Antibacterial activity against Staphylococcus aureus ATCC 25923 assessed as reduction in bacterial growth at 12.5 uM incubated for 15 to 20 hrs by broth microdilution method relative to control; details: time 15-20 hrs
Pseudomonas aeruginosa [11] = test: Antibacterial activity against Pseudomonas aeruginosa ATCC 27853 assessed as reduction in bacterial growth at 12.5 uM incubated for 15 to 20 hrs by broth microdilution method relative to control; details: time 15-20 hrs
MCF7 [12] = test: Antiproliferative activity against human MCF7 cells assessed as reduction in Ki67 expression at 5 uM incubated for 48 hrs by fluorescence microscopy; type: functional, cell-based
Summary of the method: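 MCF7 cells seeded on coverslips (8x10⁴ per well) and grown 24 h at 37 °C, 5% CO₂, then treated 48 h at 5 μM; untreated and kanamycin controls. Fixed in 3% paraformaldehyde, permeabilized with 0.2% Triton X-100, blocked with 0.5% BSA. Stained with anti-Ki67 (1:1000, overnight) and Alexa Fluor 488 secondary (1:2000, 2 h). Nuclear speckles imaged.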

microRNA 21 [13] = test: Inhibition of premature miRNA-21 (unknown origin) transfected in human MCF7 cells assessed as increase in PTEN expression at 5 uM incubated for 48 hrs by Western blot analysis; type: cell-based; summary of the method: as §1
[14] = Cytotoxicity against human MCF7 cells assessed as reduction cell viability at 2.5 to 5 uM incubated for 24 hrs by MTT assay; type: cell-based; details: dose 2.5-5 µM, read-out: INH
Summary of the method: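 MTT assay in MCF7 cells seeded at 8000/well and treated 24 h after seeding at 0, 2.5, 5, 7.5 and 10 μM, in triplicate. After 24 h exposure, MTT (0.5 mg/ml) added for 4 h at 37 °C. Crystals dissolved in DMSO and absorbance read at 570 nm to give percent viable cells.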

MCF7 [15] = test: Antimigratory activity in human MCF7 cells assessed as […] at 5 uM incubated for 48 hrs by imaging analysis relative to control; type: functional
Summary of the method: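 MCF-7 cells seeded densely and grown to confluence, then scratched with a pipette tip and washed with PBS. Treated at 5μM alongside an untreated well. Wound images quantified in ImageJ; three biological replicates, error bars ± S.D.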

MCF7 [16] = test: Inhibition of epithelial-mesenchymal transition in human MCF7 cells increase in E-cadherin expression at 5 uM incubated for 48 hrs by inverted fluorescence microscopy
microRNA 21 [17] = test: Displacement of F-neo from premature miRNA21 (unknown origin) by fluorescence assay; type: nucleic-acid assay
Escherichia coli [18] = test: Antibacterial activity against Escherichia coli ATCC 25922 assessed as reduction in bacterial growth incubated for 15 to 20 hrs by broth microdilution method; type: functional; details: time 15-20 hrs
Summary of the method: (§2)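 MIC by CLSI broth microdilution on exponential-phase cultures, in triplicate. Compound stocks were made at 10× final in 10% DMSO and added to the bacterial suspension (about 3 x 10⁵ cells/mL in cation-adjusted Mueller-Hinton broth). Final concentrations were 2-fold serial dilutions from 50 μM to 0.78 μM. Plates were incubated humidified at 37°C for 15-20 h, growth was read as absorbance at 595 nm, and % inhibition was averaged from the triplicates.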

Staphylococcus aureus [19] = test: Antibacterial activity against Staphylococcus aureus ATCC 25923 assessed as reduction in bacterial growth incubated for 15 to 20 hrs by broth microdilution method; type: functional; details: time 15-20 hrs; summary of the method: as §2
Pseudomonas aeruginosa [20] = test: Antibacterial activity against Pseudomonas aeruginosa ATCC 27853 assessed as reduction in bacterial growth incubated for 15 to 20 hrs by broth microdilution method; type: functional; details: time 15-20 hrs
Summary of the method: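 CLSI broth microdilution on exponential-phase bacteria, ~3 x 10⁵ cells/mL in cation-adjusted Mueller-Hinton broth. Serial 2-fold dilutions give final 50 to 0.78 μM from 10x stocks in 10% DMSO. Incubated 15-20 h at 37°C, humidified. Growth read at 595 nm; percent inhibition averaged from triplicates to give MIC.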

Staphylococcus aureus [21] = test: Antibacterial activity against methicillin-resistant Staphylococcus aureus ATCC 1960649 assessed as reduction in bacterial growth incubated for 15 to 20 hrs by broth microdilution method; type: functional; details: time 15-20 hrs; summary of the method: as §2

N=C(N)NCCC[C@H](NC(=O)[C@H](CCCNC(=N)N)NC(=O)CCC(=O)NC[C@H]1O[C@H](O[C@@H]2[C@@H](O)[C@H](O[C@H]3O[C@H](CN)[C@@H](O)[C@H](O)[C@H]3O)[C@@H](N)C[C@H]2N)[C@H](O)[C@@H](N)[C@@H]1O)C(N)=O
inhibition (microRNA 21 [1]): 137% | inhibition (microRNA 21 [2]): Active | inhibition (microRNA 21 [3]): Active | Activity (microRNA 21 [4]; dose 16.0 nM): Active | inhibition of growth at 64 µM (Escherichia coli [5]): 25% | inhibition of growth at 64 µM (Staphylococcus aureus [6]): 29% | inhibition of growth at 64 µM (Pseudomonas aeruginosa [7]): 11% | inhibition of growth at 64 µM (Staphylococcus aureus [8]): 30%

CN[C@@H]1[C@H](O[C@H]2[C@H](O[C@H]3[C@H](O)[C@@H](O)[C@H](N=C(N)N)[C@@H](O)[C@@H]3N=C(N)N)O[C@@H](C)[C@]2(O)C=O)O[C@@H](CO)[C@H](O)[C@H]1O
inhibition (microRNA 21 [1]): 107%

NC[C@H]1O[C@H](O[C@H]2[C@H](O)[C@@H](O[C@H]3O[C@H](CNC(=O)CCC(=O)N[C@@H](Cc4ccc(O)cc4)C(=O)N[C@@H](CC(=O)O)C(N)=O)[C@@H](O)[C@H](N)[C@H]3O)[C@H](N)C[C@@H]2N)[C@H](O)[C@@H](O)[C@@H]1O
inhibition (microRNA 21 [1]): 5% | inhibition (microRNA 21 [2]): Active | inhibition (microRNA 21 [3]): Active | growth inhibition (GI) (Staphylococcus aureus [8]): inactive | growth inhibition (GI) (Escherichia coli [9]): inactive | growth inhibition (GI) (Staphylococcus aureus [10]): inactive | growth inhibition (GI) (Pseudomonas aeruginosa [11]): inactive

NC[C@H]1O[C@H](O[C@H]2[C@H](O)[C@@H](O[C@H]3O[C@H](CNC(=O)CCC(=O)N[C@@H](Cc4ccc(O)cc4)C(=O)N[C@@H](CS)C(N)=O)[C@@H](O)[C@H](N)[C@H]3O)[C@H](N)C[C@@H]2N)[C@H](O)[C@@H](O)[C@@H]1O
inhibition (microRNA 21 [1]): 133% | inhibition (MCF7 [12]): Active | inhibition of growth at 64 µM (Staphylococcus aureus [6]): 34% | inhibition of growth at 64 µM (Staphylococcus aureus [8]): 38% | growth inhibition (GI) (Escherichia coli [9]): inactive | growth inhibition (GI) (Pseudomonas aeruginosa [11]): inactive

N=C(N)NCCC[C@H](NC(=O)CCC(=O)NC[C@H]1O[C@H](O[C@@H]2[C@@H](O)[C@H](O[C@H]3O[C@H](CN)[C@@H](O)[C@H](O)[C@H]3O)[C@@H](N)C[C@H]2N)[C@H](O)[C@@H](N)[C@@H]1O)C(=O)N[C@@H](CS)C(N)=O
inhibition of growth at 64 µM (Escherichia coli [5]): 13% | inhibition of growth at 64 µM (Staphylococcus aureus [6]): 20% | inhibition of growth at 64 µM (Staphylococcus aureus [8]): 25% | growth inhibition (GI) (Pseudomonas aeruginosa [11]): inactive

NC[C@H]1O[C@H](O[C@H]2[C@H](O)[C@@H](O[C@H]3O[C@H](CNC(=O)CCC(=O)N[C@@H](Cc4ccccc4)C(=O)N[C@@H](CS)C(N)=O)[C@@H](O)[C@H](N)[C@H]3O)[C@H](N)C[C@@H]2N)[C@H](O)[C@@H](O)[C@@H]1O
inhibition (microRNA 21 [1]): 140% | inhibition (microRNA 21 [2]): Active | inhibition (microRNA 21 [13]): Active | inhibition (microRNA 21 [3]): Active | Kd (microRNA 21 [4]): 43.6 nM | cytotoxicity at 24 h, up to 5 µM [14]: 2% | Activity (MCF7 [15]): >50% | inhibition of growth at 64 µM (Staphylococcus aureus [8]): 22% | inhibition (MCF7 [16]): Active | growth inhibition (GI) (Escherichia coli [9]): inactive | growth inhibition (GI) (Staphylococcus aureus [10]): inactive | growth inhibition (GI) (Pseudomonas aeruginosa [11]): inactive

NC[C@H]1O[C@H](O[C@H]2[C@H](O)[C@@H](O[C@H]3O[C@H](CO)[C@@H](O)[C@H](N)[C@H]3O)[C@H](N)C[C@@H]2N)[C@H](O)[C@@H](O)[C@@H]1O [KANAMYCIN]
IC50 (microRNA 21 [17]): 1100 nM | inhibition (microRNA 21 [1]): 107% and 100% | inhibition (MCF7 [12]): inactive | MIC (Escherichia coli [18]): 4 µM (≈ 1.94 µg/mL) | MIC (Staphylococcus aureus [19]): 4 µM (≈ 1.94 µg/mL) | MIC (Pseudomonas aeruginosa [20]): > 256 µM | MIC (Staphylococcus aureus [21]): > 256 µM | inhibition of growth at 64 µM (Escherichia coli [5]): 100% | inhibition of growth at 64 µM (Staphylococcus aureus [6]): 100% | inhibition of growth at 64 µM (Pseudomonas aeruginosa [7]): 11% | inhibition of growth at 64 µM (Staphylococcus aureus [8]): 41%

C[C@@H](O)[C@H](NC(=O)[C@H](CCCNC(=N)N)NC(=O)CCC(=O)NC[C@H]1O[C@H](O[C@@H]2[C@@H](O)[C@H](O[C@H]3O[C@H](CN)[C@@H](O)[C@H](O)[C@H]3O)[C@@H](N)C[C@H]2N)[C@H](O)[C@@H](N)[C@@H]1O)C(N)=O
inhibition (microRNA 21 [1]): 131% | growth inhibition (GI) (Staphylococcus aureus [8]): inactive | growth inhibition (GI) (Escherichia coli [9]): inactive | growth inhibition (GI) (Staphylococcus aureus [10]): inactive | growth inhibition (GI) (Pseudomonas aeruginosa [11]): inactive
